In ChEMBL document CHEMBL5058577, “EUbOPEN Chemogenomics Library 2 (Multiplex)” (2022):

Tested on: HEK-293T
Assay: Multiplex assay against HEK293T
Type: toxicity, cell-based
Settings: human
How it was run: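 Cells stained live at seeding with Hoechst33342, BioTracker Green Microtubule Cytoskeleton Dye, MitoTracker Red and Annexin V Alexa Fluor 680 were imaged on a CQ1 microscope at 37°C and 5% CO2 after compound addition. Their classification by CellPathfinder machine-learning gating ran from Hoechst high-intensity objects versus normal cells, to healthy, pyknosed or fragmented nuclei among normal cells, to mitotic or apoptotic among pyknosed cells. Tubulin, mitochondrial-mass and membrane-permeability phenotypes are per cents of healthy-nucleus cells.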

[1] = 12 h, 1 µM, compound concentration 1 uM, replicate 1
[2] = 12 h, 1 µM, compound concentration 1 uM, replicate 2
[3] = 12 h, 10 µM, compound concentration 10 uM, replicate 1
[4] = 12 h, 10 µM, compound concentration 10 uM, replicate 2
[5] = 24 h, 1 µM, compound concentration 1 uM, replicate 1
[6] = 24 h, 1 µM, compound concentration 1 uM, replicate 2
[7] = 24 h, 10 µM, compound concentration 10 uM, replicate 1
[8] = 24 h, 10 µM, compound concentration 10 uM, replicate 2
[9] = 48 h, 1 µM, compound concentration 1 uM, replicate 1
[10] = 48 h, 1 µM, compound concentration 1 uM, replicate 2
[11] = 48 h, 10 µM, compound concentration 10 uM, replicate 1
[12] = 48 h, 10 µM, compound concentration 10 uM, replicate 2

`CC(/C=C1\SC(=S)N(CCCC(=O)Nc2ccc(C(=O)O)c(O)c2)C1=O)=C\c1ccccc1` was tested, and the “Population Apoptotic (%)” value [1] was 34%, the “Population Fragmented Nuclei (%)” value [1] was 6% and the “Population Healthy Nuclei (%)” value [1] was 81%. The “Population Hoechst High Intensity Objects (%)” value [1] was 6%, the “Population Membrane Permeable-Phenotype (%)” value [1] was 0% and the “Population Mitochondria Different-Phenotype (%)” value [1] was 41%. The “Population Mitotic Cells (%)” value [1] was 65%, the “Population Normal (%)” value [1] was 93% and the “Population Pyknosed Nuclei (%)” value [1] was 11%. The “Population Tubulin-Different-Phenotype (%)” value [1] was 31%, the “Total Cell Count” value [1] was 422 and the “Population Apoptotic (%)” value [2] was 50%. For the same compound, the “Population Healthy Nuclei (%)” value [2] was 84%, the “Population Mitochondria Different-Phenotype (%)” value [2] was 62% and the “Population Mitotic Cells (%)” value [2] was 50%. The “Population Pyknosed Nuclei (%)” value [2] was 8%, the “Population Tubulin-Different-Phenotype (%)” value [2] was 20% and the “Total Cell Count” value [2] was 389. The “Population Apoptotic (%)” value [3] was 43%, the “Population Fragmented Nuclei (%)” value [3] was 5% and the “Population Healthy Nuclei (%)” value [3] was 76%. For the same compound, the “Population Hoechst High Intensity Objects (%)” value [3] was 7%, the “Population Membrane Permeable-Phenotype (%)” value [3] was 0% and the “Population Mitochondria Different-Phenotype (%)” value [3] was 45%. The “Population Mitotic Cells (%)” value [3] was 56%, the “Population Normal (%)” value [3] was 92% and the “Population Pyknosed Nuclei (%)” value [3] was 18%. The “Population Tubulin-Different-Phenotype (%)” value [3] was 35%, the “Total Cell Count” value [3] was 313 and the “Population Apoptotic (%)” value [4] was 51%. For the same compound, the “Population Healthy Nuclei (%)” value [4] was 79%, the “Population Mitochondria Different-Phenotype (%)” value [4] was 49% and the “Population Mitotic Cells (%)” value [4] was 48%. For the same compound, the “Population Pyknosed Nuclei (%)” value [4] was 15%, the “Population Tubulin-Different-Phenotype (%)” value [4] was 26% and the “Total Cell Count” value [4] was 327. For the same compound, the “Population Apoptotic (%)” value [5] was 27%, the “Population Fragmented Nuclei (%)” value [5] was 9% and the “Population Healthy Nuclei (%)” value [5] was 79%. The “Population Hoechst High Intensity Objects (%)” value [5] was 4%, the “Population Membrane Permeable-Phenotype (%)” value [5] was 0% and the “Population Mitochondria Different-Phenotype (%)” value [5] was 28%. For the same compound, the “Population Mitotic Cells (%)” value [5] was 72%, the “Population Normal (%)” value [5] was 95% and the “Population Pyknosed Nuclei (%)” value [5] was 10%. For the same compound, the “Population Tubulin-Different-Phenotype (%)” value [5] was 26%, the “Total Cell Count” value [5] was 604 and the “Population Apoptotic (%)” value [6] was 31%. For the same compound, the “Population Fragmented Nuclei (%)” value [6] was 7%, the “Population Healthy Nuclei (%)” value [6] was 83% and the “Population Hoechst High Intensity Objects (%)” value [6] was 7%. The “Population Mitochondria Different-Phenotype (%)” value [6] was 52%, the “Population Mitotic Cells (%)” value [6] was 68% and the “Population Normal (%)” value [6] was 92%. For the same compound, the “Population Pyknosed Nuclei (%)” value [6] was 8%, the “Population Tubulin-Different-Phenotype (%)” value [6] was 21% and the “Total Cell Count” value [6] was 491. The “Population Apoptotic (%)” value [7] was 33%, the “Population Fragmented Nuclei (%)” value [7] was 8% and the “Population Healthy Nuclei (%)” value [7] was 75%. For the same compound, the “Population Hoechst High Intensity Objects (%)” value [7] was 5%, the “Population Membrane Permeable-Phenotype (%)” value [7] was 0% and the “Population Mitochondria Different-Phenotype (%)” value [7] was 34%. The “Population Mitotic Cells (%)” value [7] was 66%, the “Population Normal (%)” value [7] was 94% and the “Population Pyknosed Nuclei (%)” value [7] was 16%. For the same compound, the “Population Tubulin-Different-Phenotype (%)” value [7] was 31%, the “Total Cell Count” value [7] was 369 and the “Population Apoptotic (%)” value [8] was 39%. For the same compound, the “Population Healthy Nuclei (%)” value [8] was 79%, the “Population Hoechst High Intensity Objects (%)” value [8] was 6% and the “Population Mitochondria Different-Phenotype (%)” value [8] was 40%. The “Population Mitotic Cells (%)” value [8] was 60%, the “Population Normal (%)” value [8] was 93% and the “Population Pyknosed Nuclei (%)” value [8] was 12%. The “Population Tubulin-Different-Phenotype (%)” value [8] was 20%, the “Total Cell Count” value [8] was 422 and the “Population Apoptotic (%)” value [9] was 23%. The “Population Fragmented Nuclei (%)” value [9] was 13%, the “Population Healthy Nuclei (%)” value [9] was 79% and the “Population Hoechst High Intensity Objects (%)” value [9] was 2%. For the same compound, the “Population Membrane Permeable-Phenotype (%)” value [9] was 1%, the “Population Mitochondria Different-Phenotype (%)” value [9] was 16% and the “Population Mitotic Cells (%)” value [9] was 76%. The “Population Normal (%)” value [9] was 97%, the “Population Pyknosed Nuclei (%)” value [9] was 7% and the “Population Tubulin-Different-Phenotype (%)” value [9] was 14%. The “Total Cell Count” value [9] was 998, the “Population Apoptotic (%)” value [10] was 19% and the “Population Fragmented Nuclei (%)” value [10] was 14%. For the same compound, the “Population Hoechst High Intensity Objects (%)” value [10] was 5%, the “Population Membrane Permeable-Phenotype (%)” value [10] was 0% and the “Population Mitochondria Different-Phenotype (%)” value [10] was 26%. For the same compound, the “Population Mitotic Cells (%)” value [10] was 80%, the “Population Normal (%)” value [10] was 94% and the “Population Pyknosed Nuclei (%)” value [10] was 6%. The “Population Tubulin-Different-Phenotype (%)” value [10] was 13%, the “Total Cell Count” value [10] was 673 and the “Population Apoptotic (%)” value [11] was 24%. The “Population Fragmented Nuclei (%)” value [11] was 9%, the “Population Healthy Nuclei (%)” value [11] was 79% and the “Population Hoechst High Intensity Objects (%)” value [11] was 3%. The “Population Membrane Permeable-Phenotype (%)” value [11] was 2%, the “Population Mitochondria Different-Phenotype (%)” value [11] was 25% and the “Population Mitotic Cells (%)” value [11] was 75%. For the same compound, the “Population Normal (%)” value [11] was 96%, the “Population Pyknosed Nuclei (%)” value [11] was 10% and the “Population Tubulin-Different-Phenotype (%)” value [11] was 22%. For the same compound, the “Total Cell Count” value [11] was 479, the “Population Apoptotic (%)” value [12] was 39% and the “Population Fragmented Nuclei (%)” value [12] was 11%. The “Population Healthy Nuclei (%)” value [12] was 82%, the “Population Hoechst High Intensity Objects (%)” value [12] was 5% and the “Population Mitochondria Different-Phenotype (%)” value [12] was 23%. The “Population Mitotic Cells (%)” value [12] was 60%, the “Population Normal (%)” value [12] was 94% and the “Population Pyknosed Nuclei (%)” value [12] was 6%. The “Population Tubulin-Different-Phenotype (%)” value [12] was 24% and the “Total Cell Count” value [12] was 555.
